Reference: ChEMBL document CHEMBL1158416, “Synthesis of yashabushidiol and its analogues and their cytotoxic activity against cancer cell lines” (Bioorg Med Chem Lett, 2009)
≈ marks a conversion by molar mass, not a printed value.

How the values were obtained:
Type in all cases: functional, cell-based
A-375 = test: Antiproliferative activity against human A375 cells after 48 hrs by MTT assay; settings: A-375, 48 h
Outline: (§1)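 Cells in exponential growth exposed to a range of test concentrations for 48 h; growth inhibition read by MTT. IC50 taken as the concentration giving a 50% fall in cell number relative to untreated control cultures, derived by regression analysis.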

U-937 = test: Antiproliferative activity against human U937 cells after 48 hrs by MTT assay; settings: U-937, 48 h; outline: as §1
THP-1 = test: Antiproliferative activity against human THP1 cells after 48 hrs by MTT assay; settings: THP-1, 48 h; outline: as §1

Structure (SMILES)	IC50 (A-375)	IC50 (U-937)	IC50 (THP-1)
Oc1ccc(CC[C@@H](O)C[C@@H](O)CCc2ccccc2)cc1	57.8 µg/mL (≈ 192 µM)	33 µg/mL (≈ 110 µM)	12.6 µg/mL (≈ 42 µM)
O[C@@H](CCc1ccccc1)C[C@@H](O)CCc1ccccc1	148 µg/mL (≈ 520 µM)	128 µg/mL (≈ 451 µM)	99.8 µg/mL (≈ 351 µM)
O[C@H](CCc1ccccc1)C[C@@H](O)CCc1ccccc1	164 µg/mL (≈ 578 µM)	188 µg/mL (≈ 660 µM)	40.5 µg/mL (≈ 142 µM)

More lines, now with the values ahead:

IC50 (A-375)	IC50 (U-937)	IC50 (THP-1)	Structure (SMILES)
56.3 µg/mL (≈ 187 µM)	31.1 µg/mL (≈ 103 µM)	12.8 µg/mL (≈ 42.7 µM)	Oc1ccc(CC[C@H](O)C[C@@H](O)CCc2ccccc2)cc1
69.1 µg/mL (≈ 209 µM)	27.7 µg/mL (≈ 83.7 µM)	42.7 µg/mL (≈ 129 µM)	COc1cc(CC[C@H](O)C[C@@H](O)CCc2ccccc2)ccc1O
75.2 µg/mL (≈ 228 µM)	32.7 µg/mL (≈ 98.9 µM)	72.2 µg/mL (≈ 219 µM)	COc1cc(CC[C@@H](O)C[C@@H](O)CCc2ccccc2)ccc1O
